A selection: hits, their analogues and other compounds. The true share with any hit is near 1.8%.
Dynein transport: inhibitors of GR-EGFP nuclear translocation, primary screen, dynein cargo transport inhibitor project, imaging, high-content, 3617.4 mouse cells | test concentration mostly 20 µM; stimulated with dexamethasone, 1 µM; stronger effect = lower value | z-score, hits read low | 0.47% of 220,000 active | AID 1381, 2008;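 active = plate z-score of nuclear minus cytoplasmic receptor signal below a set negative limit, without overly bright fluorescence or cell loss, cut at about -3.5 in these data, passing the limit was not always enough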;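 note: z-score of nuclear minus cytoplasmic ring GR-EGFP intensity difference per well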
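Also added – dexamethasone, 1.0 µM final · Buffer or medium – tet-free, stripped-serum medium · Schedule – induction 48 h, compound 1 h, agonist 30 min · Detection – formaldehyde fixation, Hoechst nuclear stain, 10x automated fluorescence imaging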
MDM2 E3 inh: MDM2-luciferase reporter signal enhancers, primary screen, MDM2 E3 ligase inhibitor project, cell-based, luminescence, 1536-well. cell-based MDM2 ubiquitination luciferase reporter, 2 h; 0 = plate control, 100 = twice control, blank-subtracted. AID 1230, 2008. E3 ubiquitin-protein ligase Mdm2 (Homo sapiens), Q00987. signal enhancement, % at 5 µM. 0.11% of 210,000 active;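 active = signal enhancement of 30% or more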;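 note: luminescence tracks abundance of the self-degrading MDM2-luciferase fusion protein; higher signal means inhibition of MDM2 E3 ligase activity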
Target sequence (Q00987 whole entry, looked up, the tested form may be a part): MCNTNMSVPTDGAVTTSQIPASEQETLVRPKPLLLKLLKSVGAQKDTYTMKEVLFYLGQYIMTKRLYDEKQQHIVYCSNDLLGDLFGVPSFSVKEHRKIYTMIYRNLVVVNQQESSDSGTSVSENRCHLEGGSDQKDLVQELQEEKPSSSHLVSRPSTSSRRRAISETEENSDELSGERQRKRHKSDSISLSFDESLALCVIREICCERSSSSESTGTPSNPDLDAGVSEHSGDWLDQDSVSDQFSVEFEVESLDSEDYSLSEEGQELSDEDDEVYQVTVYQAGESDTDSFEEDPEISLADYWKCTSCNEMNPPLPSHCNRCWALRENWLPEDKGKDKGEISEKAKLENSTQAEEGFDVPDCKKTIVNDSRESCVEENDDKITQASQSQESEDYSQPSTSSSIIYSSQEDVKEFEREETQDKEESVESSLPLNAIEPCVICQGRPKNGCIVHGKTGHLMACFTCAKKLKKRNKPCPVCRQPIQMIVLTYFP
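Timing – 2 h compound exposure at 37 °C · Assay system – mammalian cells stably expressing self-ubiquitinating, self-degrading MDM2 E3–luciferase fusion · Amount – 2000 cells seeded into each well · Measure – % luminescence enhancement versus blank-corrected plate control mean · Measured by – SteadyLite luminescence, 15 min reagent step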
Autophagy HCS: autophagy modulators in MEF cells, primary screen, imaging, high-content, MEF GFP-LC3. MEF GFP-LC3 puncta imaging; test concentration mostly 10 µM. calls only at 10 µM (by protocol). 0.98% of 190,000 active. AID 463193, 2010;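 active = percentage of spot-positive cells more than 3 SD above its plate mean, without a fluorescence outlier flag or 80% toxicity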;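 note: spot-positive cell cutoff set from DMSO-treated cells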
zVAD death inh: inhibitors of zVAD-triggered necroptosis, primary screen, L929 cells | L929 zVAD necroptosis rescue, ATP luminescence, 24 h; with zVAD 60 µM | viability rescue, % at 10 µM | 0.38% of 220,000 active | AID 1377, 2008;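 active = activation, scaled between plate controls, above about 75%, limit read from the data; inactive = activation under that limit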;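 note: 0% = zVAD with DMSO and 100% = DMSO alone without zVAD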
TNF death inh: inhibitors of TNF-alpha triggered necroptosis, primary screen, cell-based, Jurkat FADD-/-, single concentration. activation (protection from cell death), % at 10 µM. AID 463075, 2010. 0.068% of 220,000 active. Jurkat FADD-/- TNF necroptosis rescue, ATP luminescence, 24 h; 0 = TNF only, 100 = no-TNF cells;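 active = activation, meaning protection from cell death, of at least 50% relative to plate controls; inactive = activation below 50%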;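 note: necroptosis triggered by 40 ng/mL TNF-alpha added together with compound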
* hit, by the source's call; i = inactive; · = no result shown; + = active, no number.

SMILES	Dynein transport	MDM2 E3 inh	Autophagy HCS	zVAD death inh	TNF death inh
Cn1c(=O)oc2cc(S(=O)(=O)NCCC(=O)NC3CCCC3)ccc21	-1.3	-8	i	2	2
O=C1NC(=Nc2ccc(F)cc2)CS1	1.7	-14	+	0	7
Cc1nc2ccccn2c1C(=O)/C=C/c1cccc([N+](=O)[O-])c1	-2.5	-4	+	57	-11
Cc1ccc(-n2c(=O)c3ccccc3n(CC(=O)C(C)(C)C)c2=O)cc1	0.57	-90	i	-1	-1
O=C(O)CCCN1C(=O)/C(=C\c2ccco2)SC1=S	-0.41	-1	i	-1	0
CCc1c(C)nc(SCC(=O)Nc2nc(-c3ccc(OC)cc3)cs2)[nH]c1=O	0.12	-16	i	20	0
CCOc1ccc(Cn2c3ccc(OC)cc3c3nc4ccccc4nc32)cc1OC	-0.81	-9	+	1	2
O=C(CCS(=O)(=O)c1ccccc1)Nc1ccccc1F	0.25	-19	i	2	0
Cn1c(CC(=O)c2ccc(Br)cc2)[n+](C)c2ccccc21	-0.3	-9	+	1	0
O=C(/C=C/c1ccccc1)c1ccccn1	-3.8*	-13	i	0	-10
CC(C)(C)C1=CC=C(C(C)(C)C)C(=O)C1=O	-3.7*	-1	·	20	-18
O=C(CSc1nnc(-c2ccc(Br)cc2)o1)N1CCN(C(=O)c2ccco2)CC1	-0.76	-15	i	6	0
Cn1c(NC(=O)c2ccccc2F)c(-c2cccs2)c(=O)c2ccccc21	1.8	-4	·	-1	1
Cc1ccc(S(=O)(=O)NCCC(=O)OCC(=O)NC(=O)c2cccn2C)cc1	-0.64	·	·	0	6
O=C(NC1CCCCC1)c1nn2c(C(F)(F)F)cc(-c3ccco3)nc2c1Br	0.24	-19	+	0	-6
O=C(O)CSCCC(=O)Nc1ccc(F)cc1	0.33	-5	+	0	-2
O=[N+]([O-])c1ccc(N/N=C/c2cn(-c3ccccc3)nc2-c2ccccc2)cc1	-2.7	-2	+	1	-10
CCN1C(=O)/C(=C\c2ccco2)C(C(=O)OC)=C1C	0.17	-22	i	1	0
CCN1CCN(c2cc(C)c3cc(NC(=O)c4ccncc4)ccc3n2)CC1	0.64	-13	i	1	1
CCN(CC(=O)Nc1c(F)cccc1F)C(=O)COc1ccc2c(C)cc(=O)oc2c1	0.13	-4	i	1	0
CN(C)CC(CCC(CN(C)C)C(=O)c1ccccc1)C(=O)c1ccccc1 (stereo unspecified)	-5*	-44	·	-2	-31
Oc1ccc(Nc2nc(N3CCCC3)c3ccccc3n2)cc1	-1.1	-16	+	43	-10
COC(=O)[C@@]1(Cc2ccc(OC)cc2)[C@@H]2C(=CC(=O)[C@H]2CC(=O)C(=O)N2CCCC2)CN1C(=O)c1ccccc1	-4.7*	·	i	1	-15
CN(Cc1cn(-c2ccccc2)nc1-c1ccc2c(c1)OCO2)Cc1nccn1C	-0.31	0	+	-1	2
Nc1nc(Cl)c(C=O)c(N2CCCCC2)n1	-0.78	-4	i	-2	-14
SMILES	Dynein transport	MDM2 E3 inh	Autophagy HCS	zVAD death inh	TNF death inh
Cc1onc(-c2c(Cl)cccc2Cl)c1C(=O)c1c[nH]c(C(=O)NCC2CCCO2)c1 (stereo unspecified)	-1.2	1	i	0	-1
CCOC(=O)c1c(/N=C/N(C)C)sc(/C=N/Nc2ccccc2)c1-c1ccc(Cl)cc1	2.3	2	i	0	-1
CCn1c2ccccc2c2cc(CNCc3ccc(OC)cc3OC)ccc21	-2.5	-8	+	20	5
Nc1cc(N)cc(C(=O)OCC(=O)Nc2cc(S(=O)(=O)N3CCCCC3)ccc2Cl)c1	0.87	-14	i	-1	-4
CN1C(=O)/C(=C\c2ccco2)N=C1c1ccc(Cl)cc1Cl	0.83	3	·	0	2
COc1ccc(C(=O)/C=C/C(=O)N(Cc2ccccc2)C(C(=O)NC2CCCCC2)c2ccncc2)c(O)c1 (stereo unspecified)	-0.32	1	i	0	3
CC(=O)Nc1ccc(NS(=O)(=O)c2ccccc2)cc1	-1.5	-5	+	1	1
O=C(/C=C/Nc1ccc([N+](=O)[O-])cc1)c1ccc(Br)cc1	-0.19	0	+	4	1
Cc1cc(C(=O)N/N=C/C=C/c2ccccc2)n[nH]1	-0.3	-11	·	31	25
O=C(Cn1ccc(C(F)(F)F)n1)N/N=C/c1ccc(N2CCOCC2)cc1	-0.79	-11	i	3	1
COc1cc(C(=O)N/N=C/c2sccc2C)cc(OC)c1OC	-0.29	-8	+	-2	-12
O=C(CSc1ccc2nnc(-c3ccccn3)n2n1)NCc1ccco1	0.29	-8	+	-1	-1
Cc1c(Nc2nc3ccccc3nc2NS(=O)(=O)c2ccccc2)c(=O)n(-c2ccccc2)n1C	-0.075	-17	+	0	-3
CCCCCCOC(=O)C(C#N)c1nc2ccccc2nc1N1CCN(CC)CC1 (stereo unspecified)	-0.84	-3	+	0	-12
CCN1/C(=C2\SC(=S)N(Cc3ccccc3)C2=O)Sc2ccccc21	0.23	2	+	0	2
CCc1ccc(Nc2nnc(SCC(=O)NCCN3C(=O)CSC3=O)s2)cc1	0.62	-18	i	1	0
COc1ccc(CNc2nc(NCc3ccc(OC)cc3)n(C(=O)c3ccccc3[N+](=O)[O-])n2)cc1	0.088	-30	i	1	-7
O=C(O)CCC(=O)Nc1ccc(C(=O)OCC(=O)c2ccc(Cl)cc2)cc1	0.046	2	i	10	0
CCCNC(=O)NC1CCCc2ccccc21 (stereo unspecified)	-1.8	-7	i	1	0
COC(=O)c1c(-c2ccccc2Cl)noc1/C=C/N(C)C	-0.91	42*	i	0	0
Cc1cccc(OCCN2C(=O)c3ccccc3C2=O)c1	-0.55	-4	i	-1	0

Screening results: PubChem BioAssay, several laboratories
